A selection: hits, their analogues and other compounds. The true share with any hit is near 3%.
UBC13 polyUb: UBC13 polyubiquitin chain formation inhibitors, primary screen, biochemical, TR-FRET, uHTS; Ubiquitin-conjugating enzyme E2 N (Homo sapiens), P61088; inhibition, % at 20 µM; 0.47% of 330,000 active; in the data active means inhibition above about 45%, passing the limit was not always enough; inconclusive means no clear call, values can overlap the other calls
MEKK2mut PB1 HTS: MEK5 binding signal on mutant MEKK2 PB1, primary screen, biochemical, multiplex bead flow cytometry, Alexa488-MEK5 | percent response, % at 10 µM | Alexa488-MEK5 binding to MEKK2 mutant | AID 1530, 2009 | 0.35% of 290,000 active; in the data active means percent response above about 24%, passing the limit was not always enough
MEKK3 PB1 HTS: modulators of MEKK3-MEK5 PB1 binding, primary screen, biochemical, wildtype MEKK3, multiplex bead flow cytometry, Alexa488-MEK5; Mitogen-activated protein kinase kinase kinase 3 (Homo sapiens), Q99759; bead-based flow cytometry, Alexa488-MEK5 binding to MEKK3; actives lie on both sides; 0 = blocked by unlabeled MEK5, 100 = vehicle; binding response (% of control), % at 10 µM; 1.4% of 290,000 active;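 active means binding response more than 3 SD above or below the average of its plate-row segment, actives on both sides; inconclusive means wells at one plate position flagged as instrument error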;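 further: Alexa488 bead fluorescence after subtracting the streptavidin-only scavenger bead signal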
MEKK2wt PB1 HTS: modulators of MEK5 binding to wildtype MEKK2, primary screen, biochemical, multiplex bead flow cytometry, Alexa488-MEK5; Alexa488-MEK5 binding to MEKK2 WT; actives lie on both sides; binding response (% of control), % at 10 µM; 1.1% of 290,000 active; in the data active means binding response below about 67% or above about 130%; inconclusive means no clear call, values can overlap the other calls; inactive means in between
Apaf-1 inh: inhibitors of human Apaf-1 apoptosome, primary screen, biochemical, DEVD-Rh110 fluorescence, uHTS | 0.71% of 330,000 active | Apoptotic protease-activating factor 1 (Homo sapiens), O14727 | reconstituted apoptosome caspase-3 activity | inhibition, % at 20 µM; active means inhibition of at least 40% at 20 µM;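 further: plate controls were DMSO wells for no effect and DEVD-CHO caspase inhibitor wells for full effect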
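Material: biochemical Apaf-1 apoptosome reconstitution. Medium: Hepes buffer, pH 7.5. Also added: cytochrome c activation, bis-DEVD rhodamine 110 substrate. Timing: 30 min compound preincubation, 50 min activation, room temperature. Measured by: rhodamine 110 fluorescence at Ex 480/Em 540 nm.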
UCH37 DUB inh: inhibitors of human UCH37 deubiquitinase, primary screen, biochemical, Ub-AMC cleavage, fluorescence; 0.33% of 330,000 active; inhibition, % (test concentration not listed); purified proteasome/UCH37; Ubiquitin carboxyl-terminal hydrolase isozyme L5 (Homo sapiens), Q9Y5K5;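 active means mean inhibition over replicate wells above about 20%, limit read from the data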;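 further: 0% = compound-free wells with enzyme and 100% = wells lacking proteasome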
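Material: human UCH37 enzyme supplied as purified proteasome complex / Amount: 0.15 nM proteasome as dispensed / Buffer or medium: pH 7.4 Tris-HCl (50 mM) with ovalbumin, ATP-MgCl2, DTT / Times: preincubation 30 min, reaction 25 min, room temperature / Technique: AMC fluorescence from Ub-AMC cleavage, excitation 355 nm, emission 460 nm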
MEKK2wt confirm: modulators of MEK5 binding to wildtype MEKK2, confirmation, biochemical, single concentration, multiplex bead flow cytometry | shares compounds with MEKK3 PB1 HTS | Alexa488-MEK5 binding to MEKK2 WT; actives lie on both sides | binding response (% of control), % at 10 µM | 2.4% of 5,900 active | AID 1892, 2009; in the data active means binding response below about 16% or above about 210%; inactive means in between
MEKK2mut-MEK5: mutant MEKK2 PB1-MEK5 binding signal retest – biochemical, single concentration, multiplex bead flow cytometry, confirmation | shares compounds with MEKK3 PB1 HTS | Alexa488-MEK5 binding to MEKK2 mutant | percent response, % at 10 µM | 2% of 5,900 active | AID 1893, 2009; in the data active means percent response mostly above about 71%, no sharp cut-off; inactive means mostly below about 38%;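 further: higher means compound restores mutant binding toward wildtype level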
MEKK3-MEK5 inh: MEKK3 wild-type PB1 binding to MEK5, inhibitors, confirmation, biochemical, bead multiplex flow cytometry, single concentration, wildtype; shares compounds with MEKK3 PB1 HTS; Alexa488-MEK5 binding to MEKK3; stronger effect = lower value; 1.8% of 5,900 active; binding response (% of control), % at 10 µM; AID 1894, 2009;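 active means binding response below 72% of control, or above a set upper limit, though filed actives all read lower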;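 further: 100% = DMSO only wells and 0% = binding blocked by excess unlabeled MEK5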
* marks the source's active call; other numbers are inactive results; ? = inconclusive; / = no result given; [ ] = dose if it differs, or a comment.

SMILES | UBC13 polyUb | MEKK2mut PB1 HTS | MEKK3 PB1 HTS | MEKK2wt PB1 HTS | Apaf-1 inh | UCH37 DUB inh | MEKK2wt confirm | MEKK2mut-MEK5 | MEKK3-MEK5 inh
COc1cc(CNCc2ccccc2)cc(Cl)c1OC | 9 | 0 | 100 | 99 | -8 | 5 | / | / | /
Cc1[nH]c2ccccc2c1C(Nc1nccs1)c1ccncc1 (centres undefined) | -2 | 0 | 138* | 105 | 18 | 3 | 103 | 0 | 102
Oc1ccccc1CNc1cnc2ccccc2c1 | 15 | -1 | 101 | -5.0*[inhibitor] | -9 | -140 | 101 | 6 | 103
CCc1cc(=O)oc2cc(OCC(=O)NC3CC(C)(C)NC(C)(C)C3)ccc12 | 2 | 4 | 103 | 111 | -20 | -13 | / | / | /
CC(C)C(C(=O)Nc1ccc(S(N)(=O)=O)cc1)N1C(=O)c2ccccc2C1=O (centres undefined) | 2 | -10 | 56*[inhibitor] | 70 | 1 | 4 | 96 | -4 | 101
Cc1cc(OCC(=O)NC2CCCCC2)ccc1Cl | -5 | 2 | 147* | 105 | -2 | 6 | 107 | 3 | 102
Cc1ccc(CSCCNS(C)(=O)=O)cc1 | -1 | -4 | 58*[inhibitor] | 91 | -1 | 1 | 100 | 2 | 101
O=C(NCc1ccco1)C(=O)N1CCCC1 | -1 | 1 | 104 | 100 | -25 | 2 | / | / | /
CC(C)(C)NC(=O)COC(=O)CNC(=O)c1cc(Cl)cc([N+](=O)[O-])c1 | -8 | 0 | 131* | 106 | -1 | 3 | 92 | -8 | 89
COCCCN1C(=O)c2ccc(C(=O)Nc3cccc(OC)c3)cc2C1=O | 0 | 1 | 96 | 98 | -6 | 1 | / | / | /
O=S(=O)(/C=C/c1ccccc1)N1CCN(c2ccc(F)cc2)CC1 | 2 | -10 | 74*[inhibitor] | 82 | 22 | 1 | 105 | 5 | 105
CC1=C(C)Cc2c(OC(=O)c3ccccc3)ccc(OC(=O)c3ccccc3)c2C1 | 4 | 8 | 42*[inhibitor] | 51 | 6 | / | 101 | 2 | 98
CC(C)(C)C1CCc2nc(NC(=O)Cc3cn4ccsc4n3)sc2C1 (centres undefined) | -6 | 5 | 100 | 106 | 32 | 0 | / | / | /
CNS(=O)(=O)c1ccc(NCC2COc3ccccc3O2)c([N+](=O)[O-])c1 (centres undefined) | -6 | -1 | 133* | 103 | 9 | 3 | 102 | 0 | 101
COc1cc2c(C(=O)NCCCN3CCN(c4cccc(Cl)c4)CC3)cn(C)c(=O)c2cc1OC | 3 | 13 | 127* | 146* | 4 | 4 | 123 | 17 | 105
Cc1cccc(/C=N/n2c(-c3ccco3)n[nH]c2=S)c1 | -7 | -3 | 103 | 102 | -8 | / | / | / | /
COc1ccc(CCCc2nnc(SCC(=O)NN=Cc3ccc(O)c(OC)c3)o2)cc1C | / | / | / | / | / | 4 | / | / | /
CCN(C(=S)NCCOC)c1cccc2ccccc12 | -2 | 2 | 102 | 101 | -12 | 0 | / | / | /
COc1cc(C(CCN2CCCC2)c2c(OC)cc(OC)c3ccc(=O)oc23)cc(OC)c1OC (centres undefined) | 1 | 5 | 94 | 98 | -1 | 1 | / | / | /
